From ChEMBL document CHEMBL1212823, “m-Azipropofol (AziPm) a photoactive analogue of the intravenous general anesthetic propofol” (J Med Chem, 2010) come the findings set out here.

Broadly, the EC50 is the concentration giving half of the maximal effect. One may read the half-life as the time in which the quantity being followed falls by half. Usually solubility stands for how much of the substance goes into solution per volume. The low end stands for a poorly soluble substance, the high end for a readily soluble substance. As a reminder, the Kd is the concentration at which binding is half-saturated. Higher therefore signals a looser complex.

Values after ≈ are worked out from the molar mass of the structure shown. Active and inactive are the calls of the source. The calls are words filed in the database; no cut-off is given here.

For series [1], the species on record is Equus caballus. The series is described as follows: Binding affinity to horse spleen apoferritin by isothermal titration calorimetry. Summed up:
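Sequential titrations were linked and corrected with ligand-into-buffer, buffer-into-protein and buffer-into-buffer controls. Heats were fitted to a single binding-site class, Hill slope fixed at 1; mean with 95% CI.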
For orientation: Isothermal titration calorimetry measures the heat released or taken up as one component is titrated into another.

Series [2] is filed under the species Equus caballus. Nature of the series: Binding affinity to horse spleen apoferritin using 1-AMA by fluorescence competition assay. The essentials:
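HSAF 7 μM with 7 μM 1-aminoanthracene in pH 7.4 PBS, titrated with compound 0–110 μM. Excitation 380 nm, emission 400–800 nm, baseline-corrected. Variable-slope Hill fit gave IC50 and Hill slope; KD obtained by Cheng–Prusoff correction for the 1-AMA competitor.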

The subject of series [3] is Xenopus laevis. The series is described as follows: Anesthetic effect on Xenopus laevis tadpole assessed as loss of spontaneous motion measured for 30 seconds after 30 mins. The series is classed as functional, organism-based. Conditions: 0.5 h. The essentials: (§1)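 Xenopus tadpoles in groups of 10, in 30 mL pond water containing a range of compound concentrations, incubated 30 min to equilibrate. Water was then replaced with fresh pond water and recovery followed over 24 h.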

Series [4] concerns Xenopus laevis. The series is described as follows: Anesthetic effect on Xenopus laevis tadpole assessed as loss of startle reflex after 30 mins. Type of series: functional, organism-based. The conditions noted are these: 0.5 h. Summed up: as §1
In series [5] the target is T1, GABA-A receptor; alpha-1/beta-2/gamma-2 (Rattus norvegicus) (UniProt P18508+P62813+P63138). The series is described as follows: Activation of rat alpha-1-beta-2-gamma-2L expressed in HEK293 cells assessed as potentiation of GABA-induced current at 0.3 to 3 uM by electrophysiological assay relative to control. Type of series: cell-based.
Series [6] concerns the target T1, GABA-A receptor; alpha-1/beta-2/gamma-2 (Rattus norvegicus). Nature of the series: Activation of rat alpha-1-beta-2-gamma-2L expressed in HEK293 cells at 30 uM by electrophysiological assay. The series is classed as cell-based.
Series [7] in a line: Chemical stability of the compound assessed as half life in presence of UV irradiation. Type of series: physicochemical. Summed up:
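A 160 μM solution in distilled water in a 1 cm quartz cuvette was irradiated at 350 nm for 30 min. UV spectra were taken every 3 min to follow loss of the diazirine peak (368 nm); t1/2 reported with 95% CI.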

Series [8] in a line: Solubility of the compound in water. Type of series: physicochemical. The essentials: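 Extinction coefficient of the 368 nm diazirine band determined in methanol at known concentration; maximal concentration in distilled water then calculated from UV absorbance using that coefficient.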
Series [9] can be described thus: Binding affinity to horse spleen apoferritin using 1-AMA by fluorescence competition method.

With `CC(C)c1ccc(C2(C(F)(F)F)N=N2)cc1O`, the values for the Activity in the series listed under Equus caballus [1] and in the series listed under Equus caballus [2] were 21 µM and 23 µM, respectively. Moreover, the concentration for a half-maximal effect (EC50) with Xenopus laevis [3] was determined as 1.1 µM; in the series with Xenopus laevis [4] it was 3.1 µM. The fold change (FC) in [5] amounted to 1.7. Moreover, the result in series [6] was inactive. The half-life in [7] was 34 min. Besides, the solubility in [8] was determined as 185 µM (≈ 45.2 µg/mL). In series [9], binding was characterised by a dissociation constant (Kd) of 19 µM.
Regarding `CC(C)c1cccc(C(C)C)c1O` [PROPOFOL], the Activity in the series filed under Equus caballus [1] stood at 4.8 µM; in the series listed under Equus caballus [2], 12 µM. Moreover, the EC50 with Xenopus laevis [3] stood at 1.1 µM; with Xenopus laevis [4], 2.8 µM. Also, the fold change (FC) in [5] worked out at 9.3. For the same compound, the outcome in [6] was Active. The compound further displayed a Kd in series [9] of 10 µM.
